An excerpt weighted towards active compounds, which were near 2.4% of everything screened.
NPY1 pot ag = potentiates or activates human NPY-Y1 receptor; NPY-Y1 expressing cells, potentiator/agonist activation; activation, % at 3.6 µM; hit rate 0.37% among 220,000; AID 1304; in the data active means activation above about 33%, passing the limit was not always enough;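 further: cells stimulated with NPY at EC10 then isoproterenol at EC100; 0% = low agonist plus stimulus and 100% = saturating agonist plus stimulus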
NPY2 pot ag = potentiators or agonists of human neuropeptide Y receptor Y2. P49146. cells expressing NPY-Y2, potentiator/agonist read-out. activation, % at 3.6 µM. hit rate 0.45% among 220,000. AID 1359; in the data active means activation above about 27%;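 further: cells stimulated with NPY near EC25 plus isoproterenol at EC100; 0% = vehicle plus submaximal agonist and 100% = vehicle plus saturating agonist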
Target sequence (P49146 whole entry, looked up): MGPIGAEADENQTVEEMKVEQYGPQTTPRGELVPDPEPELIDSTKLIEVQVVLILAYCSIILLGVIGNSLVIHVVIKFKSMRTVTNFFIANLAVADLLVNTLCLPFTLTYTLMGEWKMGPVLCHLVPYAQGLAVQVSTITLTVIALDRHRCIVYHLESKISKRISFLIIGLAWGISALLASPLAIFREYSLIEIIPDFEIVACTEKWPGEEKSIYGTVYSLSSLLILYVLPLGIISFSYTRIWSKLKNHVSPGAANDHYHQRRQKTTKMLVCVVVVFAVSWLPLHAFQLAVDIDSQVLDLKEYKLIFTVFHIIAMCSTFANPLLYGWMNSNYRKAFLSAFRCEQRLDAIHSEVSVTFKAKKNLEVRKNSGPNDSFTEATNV
S1P4 antag = human S1P4 receptor antagonism | hit rate 0.26% among 220,000 | S1P4-expressing cells, antagonist mode, reporter read-out | O95977 | inhibition, % at 4.98 µM | AID 1510; in the data active means inhibition above about 29%;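 further: 0% = wells stimulated with agonist and 100% = vehicle wells without agonist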
NPY-Y1 antag = antagonists of human neuropeptide Y receptor Y1 | P25929 | hit rate 1% among 200,000 | AID 1040 | inhibition, % at 3.6 µM | HEK293-CNG Y1 cells, membrane potential fluorescence; NPY at EC95, then isoproterenol;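 active means inhibition above the campaign mean inhibition of all tested compounds plus 3 SD, cut at about 20% in these data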;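 further: 0% = DMSO wells given NPY plus isoproterenol and 100% = isoproterenol alone without NPY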
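Material: HEK293 cells co-expressing NPY Y1 receptor and cyclic-nucleotide gated channel. Timing: compound incubation 1 h at room temperature, readout 45 min post-stimulation. Signal: fluorescence, membrane potential probe.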
S1P4 ag = activates the human S1P4 receptor; hit rate 0.35% among 220,000; activation, % at 4.98 µM; O95977; S1P4-expressing cell line, agonist reporter assay; in the data active means activation above about 11%;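 further: 0% = DMSO vehicle and 100% = reference agonist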
NPY-Y2 antag = NPY-Y2 (human) receptor antagonism; P49146; hit rate 0.99% among 140,000; AID 793; inhibition, % at 2.7 µM; NPY-Y2 expressing cells, antagonist mode; in the data active means inhibition above about 17%;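 further: 0% = vehicle with agonist challenge and 100% = reference antagonist with challenge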
S1P4 agonist cf = confirmation of human S1P4 receptor agonists; shares compounds with S1P4 ag; S1P4 agonist cell-based reporter assay; activation, % at 4.98 µM; hit rate 7% among 740; AID 1523; in the data active means activation above about 12%;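 further: 0% = vehicle and 100% = full reference agonist response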
S1P1 agonist = counter-screen for S1P4 agonists: agonists of human S1P1 | shares compounds with S1P4 ag | S1P1 agonist cell-based assay, activation | activation, % at 4.98 µM | hit rate 4% among 740 | AID 1563; in the data active means activation above about 21%;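 further: 0% = vehicle wells and 100% = reference agonist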
Active calls of the source: *; x = no result shown.

SMILES	NPY1 pot ag	NPY2 pot ag	S1P4 antag	NPY-Y1 antag	S1P4 ag	NPY-Y2 antag	S1P4 agonist cf	S1P1 agonist
O=C(COc1ccc2ccccc2c1)NNC(=O)Cc1ccccc1	-18	-9	-2	6	13*	3	-2	-1
CCOC(=O)CC(=O)NC(C)(C)CCCCC(C)(C)NC(=O)CC(=O)OCC	-14	-12	9	x	1	x	x	x
CC12CN3CC(C)(CN(C1)C3c1ccccc1F)C2 (configuration not stated)	8	-3	3	x	-1	x	x	x
CCNC(=S)NNC(=O)c1cc(C)nc2ccccc12	2	1	-5	-3	44*	1	-1	2
COc1ccc2cc(/C=N/NC(=O)c3ccc(CN(c4cccc(Cl)c4Cl)S(C)(=O)=O)cc3)c(Cl)nc2c1	-12	-9	16	-2	43*	0	-2	-5
NNC(=O)c1cccc(O)c1	-11	-3	2	9	0	0	x	x
CC(C(=O)c1ccccc1)[n+]1cccc(C(N)=O)c1 (configuration not stated)	-19	-14	1	x	0	x	x	x
O=C(NCc1ccco1)c1cc2ccc(O)cc2oc1=O	-3	12	-127	-5	112*	5	51*	84*
COc1cccc(C2C3=C(CCCC3=O)NC3=C2C(=O)c2ccccc23)c1 (configuration not stated)	9	-4	-12	-3	13*	x	-2	-5
CC(OC(=O)c1ccc2c(=O)n3c(nc2c1)CCCCC3)C(=O)Nc1ncc(Cl)cc1Cl (configuration not stated)	1	-7	-31	4	11*	11	-3	3
COc1cc(C2NC(=S)NC(C)=C2C(=O)Nc2cc(C)cc(C)c2)ccc1O (configuration not stated)	-2	-2	-11	x	33*	x	-1	-1
O=C(N/N=C1\CCCc2ccccc21)c1ccc([N+](=O)[O-])cc1	-16	-10	-13	0	12*	2	-3	0
COc1ccccc1NC(=O)Cn1cnc2c(nnn2-c2ccc(C)cc2)c1=O	8	3	-4	-2	2	x	x	x
CCOC1(c2ccccc2)OC(=O)c2ccccc21 (configuration not stated)	-17	7	-7	-2	3	0	x	x
Cc1nonc1C(=O)N/N=C/c1ccc(O)cc1O	11	3	-9	2	1	x	x	x
O=C1CCCC/C1=C/Nc1cccc(C(F)(F)F)c1	-1	0	-4	7	-1	x	x	x
Cc1cc(C)n(-c2nc3ccccc3nc2N2CCCC2)n1	5	-5	-2	3	87*	11	-2	-7
O=C(NC1CCCCC1)c1ccc(CNc2nc(=S)[nH]c3ccccc23)cc1	0	3	4	-3	0	x	x	x
CCOC(=O)Cn1nc(C)c(NC(=O)COc2ccc(C)c(C)c2)c1C	-12	-11	-14	x	1	x	x	x
Cc1nn(Cc2ccc(Cl)c(Cl)c2)c(C)c1NC(=O)c1cc(-c2ccc3c(c2)OCO3)on1	3	-11	11	-5	22*	-2	-2	-2
CCOC(=O)CC(NC(=O)Cc1ccccc1)c1ccccc1Cl (configuration not stated)	-24	4	-6	6	1	2	x	x
CN(C)c1ccc(N2C(=O)CC(Sc3ccccc3C(=O)O)C2=O)cc1 (configuration not stated)	-4	1	-1	1	11*	4	-1	-7
O=C(CSC(=S)N1CCSCC1)c1ccccc1	1	7	8	5	53*	x	-2	1
CCOc1cc(S(=O)(=O)Nc2ccc(Cl)cn2)ccc1F	-37	-5	-1	9	0	4	x	x
c1ccc(-c2ccccc2OCCOCCN2CCc3ccccc3C2)cc1	-11	-11	11	16	0	x	x	x
SMILES	NPY1 pot ag	NPY2 pot ag	S1P4 antag	NPY-Y1 antag	S1P4 ag	NPY-Y2 antag	S1P4 agonist cf	S1P1 agonist
Cc1ccc(S(=O)(=O)N[C@H](C(=O)OCC(=O)N2N=C(c3ccc(Cl)cc3)CC2c2ccco2)C(C)C)cc1 (some centres not stated)	24	10	2	4	2	-1	x	x
CCN1CCN(C(=O)c2ccc3c(c2)c(C)c(C)n3Cc2ccccc2)CC1	-9	-15	6	0	0	x	x	x
COc1ccc(/C=N/Nc2snc(SC)c2C#N)cc1OC	24	8	-17	-3	3	-2	x	x
O=c1[nH]c2ccc(Cl)cc2c(-c2ccccc2)c1SC(=S)N1CCCCC1	-23	-3	-15	2	2	1	x	x
CC1CN(C(=O)COC(=O)c2ccc(NC(=O)CC#N)cc2)CC(C)O1 (configuration not stated)	-3	1	-5	-3	11*	x	-2	-3
C=CCn1c(=O)c(C#N)cc2c(=O)n3ccccc3nc21	-19	1	-15	2	11*	0	12*	31*
C=CCC1(/C=N/O)CCOC(C)(C)C1 (configuration not stated)	6	-6	-22	x	0	x	x	x
COc1ccc(-n2cc(CNCCc3cscn3)c(-c3ccccc3Cl)n2)cc1	5	0	-9	7	112*	x	-1	-4
CCn1c2ccccc2c2cc(NC(=O)COC(=O)c3cc(Cl)c(N)cc3OC)ccc21	24	4	-6	x	0	x	x	x
Cc1cccc(Nc2nc(N)nc(CCl)n2)c1C	2	-25	5	x	2	x	x	x
Cc1nc2ccccc2c(=O)n1/N=C/C=C/c1ccccc1	-36	-15	-18	x	2	x	x	x
C=CCn1c(C(CC)CC)nc2ccccc21	-3	-13	2	x	-1	x	x	x
CC(=O)NS(=O)(=O)c1ccc2sc(C)nc2c1	-38	-37	16	x	0	x	x	x
Cc1ccc(S(=O)(=O)NC(C)(C)CN2CCc3ccccc3C2)cc1	29	-3	-15	x	0	x	x	x
CC(C)OCCCn1c(=NC(=O)c2cccs2)c(C#N)cc2c(=O)n3ccccc3nc21	0	-8	7	x	19*	x	4	8
COCCn1c(=O)sc2ccccc2c1=O	-4	-2	-18	0	27*	x	-1	-2
Nn1c(SCC(=O)Nc2cccc(F)c2)nnc1C1CCCCC1	7	7	-4	1	18*	-1	-1	7
C=CCN(c1ccccc1C(=O)NCC(=O)O)S(=O)(=O)c1ccc(C)cc1	1	4	2	x	1	x	x	x
COc1ccccc1NC(=O)c1c(NC(=O)c2ccco2)sc2c1CCC2	1	-8	-11	-1	14*	3	0	-3
Oc1c(/C=C/C=C/C=Nc2ccccc2)sc(=S)n1Cc1ccccc1	16	-26	2	x	1	x	x	x
COCCN(CC(=O)NC1CCCCC1)C(=O)CSc1nc2ccccc2o1	-4	-11	3	4	1	1	x	x
N#CCCN(/N=C/c1cccnc1)C1=NS(=O)(=O)c2ccccc21	10	4	-4	4	47*	x	-1	3
Nc1ncnc2c1ncn2C1OC(CO)C(O)C1N (configuration not stated)	23	2	-4	x	1	x	x	x
